In experiment [1] the test system is HCC1806. Nature of the experiment: Cytotoxicity against human HCC1806 cells assessed as reduction in cell viability incubated for 3 days by cell-titer-Glo reagent based assay. Type of experiment: functional. The conditions noted are these: for IC50: HCC1806, 72 h. In short, it runs like this: (§1)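 Viability by CellTiter-Glo (ATP read-out). Cells plated at 3 × 10³/well in 384-well format overnight, then exposed to compound over a range (0.125–20 µM for initial series) for 3 d in RPMI 1640 with 10% FBS at 37°C, 5% CO₂. IC₅₀ fitted from dose–response curve.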

The subject of experiment [2] is HCC1806. As to the kind of experiment: Increase in Bim mRNA expression in human HCC1806 cells at 10 uM by RT-PCR method. Type of experiment: functional, cell-based. The conditions noted are these: TDE = time-dependent effect. A digest of the protocol:
(§2)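 HCC-1806 cells treated with 10 µM over a time course; ATF4, GADD34 or Bim mRNA by qRT-PCR. Means of 4 replicate wells, representative of 3 experiments, Student's t-test vs DMSO-treated cells.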

Experiment [3] concerns HCC1806. Nature of the experiment: Increase in CHOP mRNA expression in human HCC1806 cells at 10 uM by qRT-PCR method. Type of experiment: functional, cell-based. Conditions: TDE = time-dependent effect. In short, it runs like this:
(§3)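 HCC-1806 cells (4 × 10⁵/well) exposed to 10 µM over a time course; CHOP mRNA by qRT-PCR after TRIzol extraction and reverse transcription of 2 µg RNA. Means of 4 replicate wells, 3 experiments, t-test vs 0 h.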
(Quantitative PCR measures a nucleic acid by following its amplification.)

Experiment [4] concerns MCF7. As to the kind of experiment: Cytotoxicity against human MCF7 cells assessed as reduction in cell viability incubated for 3 days by cell-titer-Glo reagent based assay. Type of experiment: functional. In short, it runs like this:
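HCC-1806 and MCF7 cells exposed to compound for 3 d, viability read by CellTiter-Glo kit; means of 4 replicate wells, representative of 3 independent experiments.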

Experiment [5] has as its system HCC1806. Nature of the experiment: Increase in CHOP mRNA expression in human HCC1806 cells incubated for 8 hrs by qRT-PCR method. Format: functional, cell-based. In short, it runs like this:
(§4)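 HCC-1806 cells (4 × 10⁵/well, 6-well) treated at a series of concentrations for 8 h; total RNA by TRIzol, 2 µg reverse transcribed, CHOP mRNA by qRT-PCR. Means of 4 replicate wells, 3 experiments, t-test vs DMSO.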

In experiment [6] the test system is HCC1143. As to the kind of experiment: Cytotoxicity against human HCC1143 cells assessed as reduction in cell viability incubated for 3 days by cell-titer-Glo reagent based assay. Format: functional. Conditions: HCC1143, 72 h. In short, it runs like this: as §1
The test system of experiment [7] is HCC1806. As to the kind of experiment: Cytotoxicity against human HCC1806 cells assessed as reduction in cell viability at 5 uM incubated for 48 hrs in presence of CHOP siRNA by cell-titer-Glo reagent based assay. Type of experiment: functional. A digest of the protocol: (§5)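 HCC-1806 cells in serum-free RPMI transfected with 20 nM CHOP or scrambled siRNA by lipofection; after 6 h medium replaced with 10% FBS RPMI and compound (5 µM) or DMSO added for 48 h in 96-well format. Viability by CellTiter-Glo; 3 independent experiments, Student's t-test vs DMSO.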

The subject of experiment [8] is HCC1806. Nature of the experiment: Cytotoxicity against human HCC1806 cells assessed as reduction in cell viability at 5 uM incubated for 48 hrs in presence of control siRNA by cell-titer-Glo reagent based assay. Format: functional. A digest of the protocol:
as §5

Experiment [9] relates to HCC1806. Nature of the experiment: Induction of apoptosis in human HCC1806 cells assessed as increase in caspase-3 cleavage at 10 uM incubated for 8 and 24 hrs by Western blotting method. Format: functional, cell-based. In short, it runs like this: (§6)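 HCC-1806 cells (8 × 10⁵ per 60-mm dish) treated with 10 µM for the indicated times, lysed in buffer with EDTA and phosphatase inhibitors; 20 µg protein on 7% SDS-PAGE, PVDF transfer, primary then HRP secondary antibodies (1:3000). α-Tubulin loading control; representative of 3 experiments.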

The subject of experiment [10] is HCC1806. As to the kind of experiment: Increase in XBP1 mRNA splicing in human HCC1806 cells at 10 uM incubated for 4 hrs by RT-PCR method (reference value: 11%). Format: functional. A digest of the protocol:
(§7)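 HCC-1806 cells given 10 µM compound or tunicamycin 1 µg/mL over a time course; XBP1 RT-PCR products resolved on agarose gel, GAPDH internal control. Spliced fraction by densitometry as XBP1s/(XBP1s+XBP1u) × 100%; 3 experiments.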

Experiment [11] has as its system HCC1806. As to the kind of experiment: Increase in CHOP mRNA expression in human HCC1806 cells at 10 uM by qRT-PCR method relative to control. Format: functional. In short, it runs like this:
as §3

Experiment [12] deals with HCC1806. As to the kind of experiment: Increase in CHOP protein expression in human HCC1806 cells at 10 uM incubated for 2 and 24 hrs by Western blotting method. Format: functional, cell-based. The conditions noted are these: in the assay text read “4 and 24 hrs” for “2 and 24 hrs”. In short, it runs like this: as §6
(In general: A western blot detects proteins with antibodies after separation by electrophoresis.)

The subject of experiment [13] is HCC1806. As to the kind of experiment: Increase in GADD34 mRNA expression in human HCC1806 cells at 10 uM incubated for 2 to 24 hrs by qRT-PCR method. Format: functional, cell-based. Conditions: TDE = time-dependent effect. In short, it runs like this:
as §2

The test system of experiment [14] is HCC1806. Nature of the experiment: Increase in cleaved caspase-4 protein expression in human HCC1806 cells at 10 uM incubated for 8 to 24 hrs by Western blotting method. Format: functional, cell-based. A digest of the protocol: as §6
Experiment [15] has as its system HCC1806. As to the kind of experiment: Increase in XBP1 mRNA splicing in human HCC1806 cells at 10 uM incubated for 2 hrs by RT-PCR method (reference value: 11%). Format: functional. A digest of the protocol: as §7
In experiment [16] the test system is HCC1806. Nature of the experiment: Increase in XBP1 mRNA splicing in human HCC1806 cells at 10 uM incubated for 8 hrs by RT-PCR method (reference value: 11%). Format: functional. A digest of the protocol: as §7
The subject of experiment [17] is HCC1806. As to the kind of experiment: Induction of apoptosis in human HCC1806 cells assessed as reduction in cell number at 10 uM incubated for 24 hrs by live-cell phase-contrast microscopy. Type of experiment: functional, cell-based. A digest of the protocol:
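Near-confluent HCC-1806 cultures treated with 10 µM compound or DMSO for 24 h, then imaged by live-cell phase-contrast microscopy at 10× magnification.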

Experiment [18] has as its system HCC1806. As to the kind of experiment: Increase in CHOP mRNA expression in human HCC1806 cells at 5 uM in presence of CHOP siRNA incubated for 48 hrs by qRT-PCR method. Format: functional, cell-based. In short, it runs like this:
(§8)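 HCC-1806 cells transfected with CHOP or scrambled siRNA; 6 h later treated with 5 µM compound or DMSO for 48 h. CHOP mRNA by RT-PCR with GAPDH as internal control; 3 independent experiments.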

Experiment [19] concerns HCC1806. Nature of the experiment: Reduction in ATF4 protein in human HCC1806 cells at 10 uM incubated for 2 to 8 hrs by Western blotting method. Type of experiment: functional, cell-based. A digest of the protocol:
as §6

Experiment [20] has as its system HCC1806. As to the kind of experiment: Increase in ATF4 protein in human HCC1806 cells at 10 uM incubated for 2 to 8 hrs by Western blotting method. Type of experiment: functional, cell-based. A digest of the protocol:
as §6

Experiment [21] deals with HCC1806. As to the kind of experiment: Increase in CHOP mRNA expression in human HCC1806 cells incubated for 8 hrs by qRT-PCR method relative to control. Format: functional. In short, it runs like this:
as §4

For experiment [22], the system named is HEK-293T. Nature of the experiment: Increase in ERSE-mediated luciferase expression in HEK293T cells stably transfected with ERSE-luciferase gene at 10 uM incubated for 24 hrs by luciferase reporter gene assay. Format: functional, cell-based. The conditions noted are these: Homo sapiens. In short, it runs like this:
(§9)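 HEK293T cells stably carrying CHOP-, ERSE- or UPRE-luciferase reporters plated 7 × 10³/well in 384-well plates, after 16 h given compound (10 µM), tunicamycin 1 µg/mL or DMSO for 24 h; luciferase by Bright-Glo. Means of 4 replicate wells, representative of 3 experiments.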

For experiment [23], the system named is HCC1806. Nature of the experiment: Increase in CHOP mRNA expression in human HCC1806 cells at 5 uM in presence of control siRNA incubated for 48 hrs by qRT-PCR method. Format: functional, cell-based. In short, it runs like this:
as §8

For experiment [24], the system named is HEK-293T. As to the kind of experiment: Increase in UPRE-mediated luciferase expression in HEK293T cells stably transfected with UPRE-luciferase gene at 10 uM incubated for 24 hrs by luciferase reporter gene assay relative to control. Type of experiment: functional, Homo sapiens. In short, it runs like this: as §9
In general terms: A reporter such as luciferase makes a cellular process visible.

Experiment [25] relates to HCC1806. As to the kind of experiment: Increase in ATF4 mRNA expression in human HCC1806 cells at 10 uM incubated for 2 to 8 hrs by qRT-PCR method. Format: functional, cell-based. A digest of the protocol:
as §2

Experiment [26] deals with HCC1806. As to the kind of experiment: Increase in XBP1 mRNA splicing in human HCC1806 cells at 10 uM incubated for 24 hrs by RT-PCR method (reference value: 11%). Format: functional. A digest of the protocol:
as §7

In experiment [27] the test system is HCC1806. As to the kind of experiment: Reduction in eIF2alpha phosphorylation in human HCC1806 cells at 10 uM incubated for 1 to 24 hrs by Western blotting method. Format: functional, cell-based. A digest of the protocol: as §6
Experiment [28] deals with HCC1806. Nature of the experiment: Increase in eIF2alpha phosphorylation in human HCC1806 cells at 10 uM incubated for 1 to 24 hrs by Western blotting method. Format: functional, cell-based. A digest of the protocol: as §6
The subject of experiment [29] is HCC38. Nature of the experiment: Cytotoxicity against human HCC38 cells assessed as reduction in cell viability incubated for 3 days by cell-titer-Glo reagent based assay. Format: functional. The conditions noted are these: HCC38, 72 h. In short, it runs like this:
as §1

Experiment [30] relates to HCC1806. As to the kind of experiment: Reduction in Bcl-2 protein expression in human HCC1806 cells at 10 uM incubated for 2 to 24 hrs by Western blotting method. Type of experiment: functional, cell-based. In short, it runs like this: as §6

The source made the active and inactive calls. The calls are words filed in the database; no cut-off is given here. A value given as a limit tells only on which side of the number the result lay.

`CCc1ccc(NC(=O)c2ccc([N+](=O)[O-])o2)cc1`: the IC50 in experiment [1] came to 5 µM.
On the same count and under the same terms, as for `O=C(Nc1cc(C(F)(F)F)ccc1Cl)c1ccc([N+](=O)[O-])o1`, the figure is 5.1 µM; as for `CC1CCN(c2ccc(NC(=O)c3ccco3)cc2)CC1`, more than 40 µM.
Same read-out and setting: the same measure for `CCc1cc(I)ccc1NC(=O)c1ccc([N+](=O)[O-])o1`: 5.5 µM.
Same read-out and setting: the same measure for `O=C(Nc1ccc(N2CCCCC2)c(F)c1)c1ccco1`: more than 40 µM.
For the compound `O=C(Nc1cc(Cl)ccc1Cl)c1ccc([N+](=O)[O-])o1`, the IC50 in experiment [1] stood at 8.6 µM.
As for `CCC1CCN(c2ccc(NC(=O)c3ccco3)cc2Cl)CC1`, the half-maximal inhibitory concentration (IC50) in experiment [1] was more than 40 µM.
As to `Cc1ccc(NC(=O)c2ccc([N+](=O)[O-])o2)cc1`, the IC50 in experiment [1] amounted to 6.7 µM.
On the same count and under the same terms, the same measure for `CC(C)Cc1ccccc1NC(=O)c1ccc([N+](=O)[O-])o1`: more than 40 µM.
On the same count and under the same terms, the same measure for `O=C(Nc1cccc(OC(F)(F)F)c1)c1ccc([N+](=O)[O-])o1`: 19.6 µM.
For the compound `CC1CCN(c2ccc(NC(=O)c3ccc([N+](=O)[O-])o3)cc2)CC1`, the Activity result in experiment [2] is “tde”; in experiment [3], “tde”; in [4], “Dose-dependent effect”; in experiment [5], “Dose-dependent effect”; in experiment [10], 16.4%; in experiment [13] it was “tde”. The Activity is 19.6% in experiment [15], 14.2% in experiment [16], 15.3% in [26] and “Dose-dependent effect” in experiment [1]. For the same compound, the results for the half-maximal inhibitory concentration (IC50) in experiment [6], in [1] and in experiment [29] were 2.1 µM, 2.8 µM and 2.5 µM, respectively. Also, the outcome in experiment [7] and in experiment [22] was inactive. Further, the result in [8], in experiment [9], in experiment [12], in [14], in experiment [17] and in [18] was Active. Also, the result in experiment [19], in experiment [20], in experiment [23], in experiment [25], in experiment [27] and in [28] was Active. The outcome in [30] was Active. Further, the “fold change (FC)” value was 9 in experiment [11], 9 in experiment [21] and less than 2 in [24].

One may read the IC50 as the point on the concentration scale where inhibition reaches its midpoint.

For the origin of these results see ChEMBL document CHEMBL3593159, “Identification of 5-nitrofuran-2-amide derivatives that induce apoptosis in triple negative breast cancer cells by activating C/EBP-homologous protein expression” (Bioorg Med Chem, 2015).
